# Source: PubChem
# Dynein transport – dynein cargo transport inhibition | 3617.4 mouse cells, GR-EGFP nuclear translocation imaging; test concentration mostly 20 µM; stimulated with dexamethasone, 1 µM; hits give low values | z-score, hits read low | hit rate 0.47% among 220,000 | AID 1381;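 active means plate z-score of nuclear minus cytoplasmic receptor signal below a set negative limit, without overly bright fluorescence or cell loss, cut at about -3.5 in these data, passing the limit was not always enough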;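 further: z-score of nuclear minus cytoplasmic ring GR-EGFP intensity difference per well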
#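 Buffer or medium: tet-free medium with charcoal-stripped serum / Also added: dexamethasone agonist, 1.0 µM final, for 30 min / Timing: induction 48 h, compound 1 h, agonist 30 min / Measured by: high-content fluorescence imaging after fixation / Read-out: nuclear-to-cytoplasmic GR-EGFP distribution per well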
# Tb hexokinase – blocks Trypanosoma brucei hexokinase 1 activity; hit rate 0.11% among 220,000; recombinant TbHK1, G6PDH-coupled NADH A340; AID 1430; inhibition, % at 10 µM;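 active means inhibition of 50% or more in the single-dose primary screen; inactive means inhibition below 50%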
# Autophagy HCS – modulators of autophagy; MEF GFP-LC3 puncta imaging; test concentration mostly 10 µM; calls only at 10 µM (by protocol); hit rate 0.98% among 190,000; AID 463193;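 active means percentage of spot-positive cells more than 3 SD above its plate mean, without a fluorescence outlier flag or 80% toxicity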;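 further: spot-positive cell cutoff set from DMSO-treated cells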
# HSV replic up – increases HSV replication in cells. hit rate 0.005% among 220,000. HSV replication augmentation in cells, fold increase. maximum fold increase; in the data active means maximum fold increase above about 1.5; tested in PC3 cells
# HKDC1 inh – inhibitors of human hexokinase HKDC1. recombinant HKDC1, G6PDH/diaphorase resazurin coupled fluorescence. hit rate 0.16% among 340,000. AID 493160. Q2TB90. inhibition, % at 20 µM;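 active means inhibition above about 35% when tested at 20 µM, limit read from the data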;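 further: plate controls were DMSO wells with enzyme for no effect and DMSO wells lacking enzyme for full effect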
#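 Test system: recombinant HKDC1 (HK5) hexokinase enzyme, produced in-house; Amount: enzyme 5 µg/mL final; Buffer or medium: Tris pH 8.0 buffer with MgCl2, Tween-20, BSA, BME; Reagent: glucose and ATP substrates; Doses: 20 µM test compound, 1% DMSO; Incubation: 90 min reaction incubation at room temperature, dark; Detection: resorufin fluorescence at 613 nm.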
# PERK inhibitor – inhibitors of human PERK kinase | Q9NZJ5 | CHO PERK-DD fusion, SEAP luminescence translation reporter | inhibition, % at 5.6 µM | hit rate 0.17% among 220,000;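 active means inhibition above the mean inhibition of all tested compounds plus 3 SD, set separately per screening campaign, cut at about 2.9% in these data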;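 further: PERK kinase domain activated by AP20187 dimerizer at 100 nM; 0% = DMSO with dimerizer and 100% = rapamycin at 8.4 µM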
# Starred values were filed as active, the others as inactive; i = inactive; u = inconclusive; x = no result given; + = active, no number. A selection: hits, their analogues and other compounds. The true share with any hit is near 1.2%.
SMILES,Dynein transport,Tb hexokinase,Autophagy HCS,HSV replic up,HKDC1 inh,PERK inhibitor
O=S(CC1CC1(Cl)Cl)CC1CC1(Cl)Cl (configuration not stated),1.45,-2.5,+,i,-5.4,-0.1
CC1(C)CC(=O)C2=C(C1)N=c1s/c(=C/c3ccc(F)c(F)c3)c(=O)n1C2c1ccc(F)cc1 (configuration not stated),-0.273,-5.4,+,i,8.2,-0.6
Cc1cc2nc3s/c(=C/c4ccc(-c5ccccc5C(=O)O)o4)c(=O)n3c2cc1C,x,x,x,x,14.9,x
CCN(CC)CCCNc1nc2cc(OC)c(OC)cc2c2nc(-c3ccccc3)nn12,5.55,-12.9,+,i,9.9,-1.9
CN1CCN(CCCNc2nc3ccccc3c3nc(-c4ccccc4)nn23)CC1,x,x,x,x,2.2,x
O=C1[C@@H](Oc2ccccc2)[C@@H](c2cnc3ccccc3c2)N1c1ccccc1,x,x,x,x,25.6,x
Cc1ccc(SCC(=O)Nc2ccc(S(=O)(=O)Nc3nccs3)cc2)cc1,-0.85,4.4,+,i,-5.8,0.9
C=CCOC(=O)/C(=C/c1cccnc1)NC(=O)c1ccccc1,-0.481,-7.4,x,i,-1.2,0.5
CC1(NC(=O)CCNC(=O)c2ccc(C(C)(C)C)cc2)CCS(=O)(=O)C1 (configuration not stated),x,x,x,x,-3.1,x
NC(=O)c1ccsc1NC(=O)COC(=O)c1cc(Cl)ccc1O,x,x,x,x,-4.6,x
Nc1nonc1C(=O)N/N=C/c1cc2c(cc1Br)OCO2,x,x,x,x,-3.6,x
CCOc1ccc(S(=O)(=O)N2CCC(C(=O)NCc3cccnc3)CC2)cc1C,x,x,x,x,-3.3,x
COc1ccc(OC)c(Nc2nc3nonc3nc2N2CCCCC2)c1,1.35,-11.5,+,x,-8.1,0.4
CCOc1ccc2nc(NCCNC(=S)NCCCN(C)C)c(C#N)cc2c1,2.21,8.9,i,i,-2.8,3.0*
COc1cccc(/C=C/C(=O)Nc2ccc3c(c2)OCCO3)c1OC,0.0349,-9.5,+,i,-2.4,-0.1
CCc1nc(CN2CCCC(C(=O)c3ccc4c5c(cccc35)CC4)C2)c(C)[nH]1 (configuration not stated),0.558,-12.8,+,i,-8.4,-0.4
Cn1nc(-c2ccccc2)c2nc3ccccc3nc21,-0.411,-10.9,+,u,-4.4,1.3
CCN(Cc1ccc(OC)c(F)c1)C(=O)C1CCCO1 (configuration not stated),x,x,x,x,-2.4,x
O=[N+]([O-])c1cc([N+](=O)[O-])c(Oc2cc(Cl)cc(Cl)c2)cc1NN1CCCCC1,x,x,x,x,-2.5,x
O=C(O)Cn1cc(/C=C2/NC(=O)N(c3ccc(Cl)cc3)C2=O)c2ccccc21,-0.362,-10.6,i,i,0.5,-0.8
O=C(N/C(=C\c1cccc(Br)c1)C(=O)N1CCOCC1)c1ccco1,x,x,x,x,-8.1,x
Cc1c(O)ccc2c3c(c(=O)oc12)CCCC3,0.046,-13.5,i,i,2.3,3.7*
CC(C)Cn1c(S(=O)(=O)O)nc2ccccc21,-0.628,-4.0,x,i,-4.2,3.5*
COc1ccc(Cl)cc1NC(=S)NNC(=O)c1cccnc1,0.993,-20.9,+,i,-6.5,1.4
CCN1/C(=C2\SC(=S)N(Cc3ccccc3)C2=O)Sc2ccccc21,0.226,8.2,+,i,-5.2,0.9
SMILES,Dynein transport,Tb hexokinase,Autophagy HCS,HSV replic up,HKDC1 inh,PERK inhibitor
CNC(=O)c1c(NC(=O)CCS(=O)(=O)c2ccc(C)cc2)sc2c1CCN(C(=O)OC)C2,x,x,x,x,-3.1,x
CCOc1ccc(OCCC(=O)OCC(=O)NC(C)c2ccccc2)cc1 (configuration not stated),x,x,x,x,-2.6,x
COc1ccc2nc(NC(=O)CS(=O)(=O)Cc3ccccc3)sc2c1,0.0941,-8.2,+,i,-7.3,-1.1
CC(C)N(Cc1ccccc1)C(=O)CSc1nccn1C,-1.11,-3.4,+,i,-8.7,-0.3
C/C(=N\NS(=O)(=O)c1c(C)cc(C)cc1C)c1ccncc1,x,x,x,x,-4.0,x
COc1ccc2cc(CCNC(=O)c3ccc4c(c3)OCO4)c(=O)[nH]c2c1,-0.853,-7.3,i,i,3.3,-0.4
CNC(=S)/N=C/NOCc1ccc(Cl)cc1Cl,0.58,4.2,+,i,-9.2,0.2
C=CCn1c(=N)n(CC(=O)c2ccc(Br)cc2)c2ccccc21,x,x,x,x,-4.4,x
CCCN(CCC)CCCNC(=S)Nc1ccc2nc(N3CCN(CC)CC3)cc(C)c2c1,0.988,-3.2,i,i,-0.1,0.0
CN(C)c1ccc2cc(S(=O)(=O)O)cc(O)c2c1,x,x,x,x,23.6,x
CCNc1nnc(SCC(=O)NC2CCCCCC2)s1,x,x,x,x,-3.2,x
COc1ccc(-n2c(C)c(C(C)=O)c(C(C)=O)c2C)cc1,0.763,-4.5,i,i,7.8,-0.6
CCOC(Cn1ccc(=O)[nH]c1=O)OCC,-0.281,-8.2,x,i,-7.0,1.1
CCOc1ccc(CNc2ccc(S(N)(=O)=O)cc2)cc1,1.45,-2.6,i,i,1.4,3.3*
CN(c1ccc(F)cc1)S(=O)(=O)c1ccc(Cl)c(C(=O)NCC2(N3CCOCC3)CCCCC2)c1,x,x,x,x,-1.3,x
COc1cccc(-c2cc(C(F)(F)F)c(C#N)c(=O)[nH]2)c1,-0.817,-14.4,+,i,-9.4,1.3
CCOC(=O)c1c(NC(=O)CC2Nc3ccccc3NC2=O)sc(C)c1C (configuration not stated),-0.263,22.6,+,i,-3.8,0.8
Nc1nc(-c2ccc(Cl)cc2Cl)cn1N,0.994,2.4,i,i,-2.6,3.1*
CC(C)n1c(O)c(N=Nc2ccc(Cl)nn2)c2ccccc21,-0.993,-10.6,+,i,19.8,0.5
COc1ccc2c(c1)c1nc3ccccc3nc1n2Cc1ccc(OC)c(OC)c1,-0.506,-24.9,i,i,-6.8,-0.5
COc1cc2nc(NCCCN3CCN(C)CC3)n3nc(-c4ccccc4)nc3c2cc1OC,-0.0701,-28.6,+,i,0.8,-1.6
COc1ccccc1C(c1nnnn1CCc1ccccc1)N1CCN(c2ccccc2)CC1 (configuration not stated),0.0619,6.2,i,i,1.4,0.7
COc1ccc(CCNc2cc(N3CCN(C(=O)c4ccccc4F)CC3)ccc2[N+](=O)[O-])cc1OC,-0.494,-5.8,+,x,-8.3,0.0
CC(C)n1cc(/C=C2/NC(=O)N(c3cccc(Cl)c3)C2=O)c2ccccc21,-0.967,-7.4,+,i,-0.2,-0.7
CCC(C)NC(=O)CCn1c(=O)c2cccn2c2ccc(F)cc21 (configuration not stated),x,x,x,x,-7.2,x
